Reference: ChEMBL document CHEMBL4831479, “Discovery of Novel Thiophene-arylamide Derivatives as DprE1 Inhibitors with Potent Antimycobacterial Activities” (J Med Chem, 2021)
≈ marks a conversion by molar mass, not a printed value.

Columns and labels:
Format in all cases: functional
Conditions in all cases: variant bovis BCG, 168 h, time 7 day
[1] = tested on: Mycobacterium tuberculosis; assay: Antibacterial activity against Mycobacterium bovis BCG transfected with pMV261:Mt-dprE1 assessed as bacterial growth inhibition incubated for 7 days by resazurin assay
Method in brief: (§1)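 M. bovis BCG Pasteur carrying pMV261 (constitutive expression) with Mt-dprE1, Mt-dprE2 or empty vector; MIC after 7 days' exposure to compound, viability read as endogenous reductase conversion of resazurin to resorufin. INH used as control.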

[2] = tested on: Mycobacterium tuberculosis; assay: Antibacterial activity against Mycobacterium bovis BCG transfected with pMV261:Mt-dprE2 assessed as bacterial growth inhibition incubated for 7 days by resazurin assay; method in brief: as §1
[3] = tested on: Mycobacterium tuberculosis; assay: Antibacterial activity against wild type Mycobacterium bovis BCG assessed as bacterial growth inhibition incubated for 7 days by resazurin assay; method in brief: as §1

Row | SMILES | MIC [1] [µg/mL] | MIC [2] [µg/mL] | MIC [3] [µg/mL]
1 | O=C(Nc1sccc1C(=O)Nc1nccc(C(F)(F)F)n1)c1ccc(C(=O)N2CCCCC2)cc1 | 12.8 (≈ 25.4 µM) | 1.6 (≈ 3.18 µM) | 1.6 (≈ 3.18 µM)
2 | CCOC(=O)NC(=O)c1ccsc1NC(=O)c1ccc(C(=O)N2CCCCC2)cc1 | > 1.28 | 0.32 (≈ 0.745 µM) | 0.32 (≈ 0.745 µM)
3 | CCOC(=O)NC(=O)c1ccsc1NC(=O)c1ccc(C(=O)N2CCCCC2)c(F)c1 | > 0.51 |  | 0.064 (≈ 0.143 µM)
4 | CCOC(=O)NC(=O)c1ccsc1NC(=O)c1ccc(C(=O)N2CCCCC2)s1 | 8.96 (≈ 20.6 µM) | 0.56 (≈ 1.29 µM) | 0.28 (≈ 0.643 µM)
5 | COC(=O)NC(=O)c1ccsc1NC(=O)c1ccc(C(=O)N2CCCCC2)cc1 | 12.2 (≈ 29.3 µM) | 1.52 (≈ 3.66 µM) | 0.76 (≈ 1.83 µM)
6 | COC(=O)NC(=O)c1ccsc1NC(=O)c1ccc(C(=O)N2CCCCC2)c(F)c1 | > 1.98 | 0.25 (≈ 0.577 µM) | 
7 | CCOC(=O)NC(=O)c1ccsc1NC(=O)c1nc2ccccc2s1 | 15.4 (≈ 40.9 µM) |  | 
